Calls of active or inactive are those of the source. The rule behind the calls is not given here.
Tests used:
[1] = biological target: T1, Metabotropic glutamate receptor 5 (Rattus norvegicus, UniProt P31424); assay: Displacement of [3H]methoxyPEPy from rat mGluR5 expressed in HEK293 cells; format: cell-based
Method in brief: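 Membranes from stable HEK cells expressing rat mGluR5a, resuspended in 50 mM Tris HCl/0.9% saline, pH 7.4. Final: 2 nM [3H]methoxyPEPy, 0.1 mg protein/mL, 0.13% DMSO, triplicate; 60 min at room temperature with shaking. Filtration onto GF/B filters, scintillation counting. Nonspecific binding with 5 µM MPEP. Ki derived from IC50 by nonlinear fit; mean ± SEM of three experiments.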

[2] = biological target: T1, Metabotropic glutamate receptor 5; assay: (§1) Activity at mGluR5 assessed as potentiation of glutamate-induced calcium flux in rat astrocytes; format: functional, cell-based
Method in brief: (§2)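 Cortical astrocytes from 2-4-day-old Sprague Dawley rats, grown 1 week in DMEM/10% FBS/2 mM glutamine/20 mM HEPES at 37 °C, 5% CO2, then plated on poly-D-lysine. Dye-loaded 1 h at 37 °C; HBSS with 20 mM HEPES, 2.5 mM probenecid, pH 7.4.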

[3] = biological target: Metabotropic glutamate receptor 5 (Rattus norvegicus) (UniProt P31424); assay: as §1; format: functional, cell-based; method in brief: as §2
Metabotropic glutamate receptor 5 (Rattus norvegicus), sequence (P31424 21-1203 limits assumed): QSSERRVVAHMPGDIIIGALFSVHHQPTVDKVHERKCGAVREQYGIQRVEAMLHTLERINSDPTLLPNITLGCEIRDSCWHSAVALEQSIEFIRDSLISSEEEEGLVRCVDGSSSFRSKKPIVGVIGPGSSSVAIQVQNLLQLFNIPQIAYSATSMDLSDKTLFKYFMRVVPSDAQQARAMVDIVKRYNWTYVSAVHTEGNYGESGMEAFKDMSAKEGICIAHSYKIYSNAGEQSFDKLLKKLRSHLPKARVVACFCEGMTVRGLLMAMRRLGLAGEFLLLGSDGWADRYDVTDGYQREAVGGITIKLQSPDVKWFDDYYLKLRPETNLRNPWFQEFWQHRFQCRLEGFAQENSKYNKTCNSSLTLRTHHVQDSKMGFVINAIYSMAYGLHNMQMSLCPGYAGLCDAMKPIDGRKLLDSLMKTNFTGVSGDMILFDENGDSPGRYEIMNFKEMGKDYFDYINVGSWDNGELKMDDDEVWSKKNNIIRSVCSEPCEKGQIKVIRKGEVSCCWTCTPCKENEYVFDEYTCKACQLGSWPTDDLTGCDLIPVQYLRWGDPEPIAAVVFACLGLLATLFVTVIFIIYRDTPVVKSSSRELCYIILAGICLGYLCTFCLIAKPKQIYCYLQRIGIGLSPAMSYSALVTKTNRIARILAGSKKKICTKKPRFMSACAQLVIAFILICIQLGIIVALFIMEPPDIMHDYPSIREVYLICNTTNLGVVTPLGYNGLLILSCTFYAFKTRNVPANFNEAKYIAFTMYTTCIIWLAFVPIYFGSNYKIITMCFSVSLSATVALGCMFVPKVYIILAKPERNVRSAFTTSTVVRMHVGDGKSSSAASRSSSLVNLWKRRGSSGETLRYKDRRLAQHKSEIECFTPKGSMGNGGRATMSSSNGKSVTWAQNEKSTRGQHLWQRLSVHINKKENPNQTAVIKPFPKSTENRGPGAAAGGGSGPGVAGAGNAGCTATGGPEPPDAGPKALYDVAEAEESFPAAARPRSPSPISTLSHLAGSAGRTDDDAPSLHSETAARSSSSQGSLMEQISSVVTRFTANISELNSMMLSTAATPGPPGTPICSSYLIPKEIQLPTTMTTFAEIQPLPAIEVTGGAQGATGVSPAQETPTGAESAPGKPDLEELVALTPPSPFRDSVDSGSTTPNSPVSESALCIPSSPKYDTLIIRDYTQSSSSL

T1 sequence (P31424 whole entry): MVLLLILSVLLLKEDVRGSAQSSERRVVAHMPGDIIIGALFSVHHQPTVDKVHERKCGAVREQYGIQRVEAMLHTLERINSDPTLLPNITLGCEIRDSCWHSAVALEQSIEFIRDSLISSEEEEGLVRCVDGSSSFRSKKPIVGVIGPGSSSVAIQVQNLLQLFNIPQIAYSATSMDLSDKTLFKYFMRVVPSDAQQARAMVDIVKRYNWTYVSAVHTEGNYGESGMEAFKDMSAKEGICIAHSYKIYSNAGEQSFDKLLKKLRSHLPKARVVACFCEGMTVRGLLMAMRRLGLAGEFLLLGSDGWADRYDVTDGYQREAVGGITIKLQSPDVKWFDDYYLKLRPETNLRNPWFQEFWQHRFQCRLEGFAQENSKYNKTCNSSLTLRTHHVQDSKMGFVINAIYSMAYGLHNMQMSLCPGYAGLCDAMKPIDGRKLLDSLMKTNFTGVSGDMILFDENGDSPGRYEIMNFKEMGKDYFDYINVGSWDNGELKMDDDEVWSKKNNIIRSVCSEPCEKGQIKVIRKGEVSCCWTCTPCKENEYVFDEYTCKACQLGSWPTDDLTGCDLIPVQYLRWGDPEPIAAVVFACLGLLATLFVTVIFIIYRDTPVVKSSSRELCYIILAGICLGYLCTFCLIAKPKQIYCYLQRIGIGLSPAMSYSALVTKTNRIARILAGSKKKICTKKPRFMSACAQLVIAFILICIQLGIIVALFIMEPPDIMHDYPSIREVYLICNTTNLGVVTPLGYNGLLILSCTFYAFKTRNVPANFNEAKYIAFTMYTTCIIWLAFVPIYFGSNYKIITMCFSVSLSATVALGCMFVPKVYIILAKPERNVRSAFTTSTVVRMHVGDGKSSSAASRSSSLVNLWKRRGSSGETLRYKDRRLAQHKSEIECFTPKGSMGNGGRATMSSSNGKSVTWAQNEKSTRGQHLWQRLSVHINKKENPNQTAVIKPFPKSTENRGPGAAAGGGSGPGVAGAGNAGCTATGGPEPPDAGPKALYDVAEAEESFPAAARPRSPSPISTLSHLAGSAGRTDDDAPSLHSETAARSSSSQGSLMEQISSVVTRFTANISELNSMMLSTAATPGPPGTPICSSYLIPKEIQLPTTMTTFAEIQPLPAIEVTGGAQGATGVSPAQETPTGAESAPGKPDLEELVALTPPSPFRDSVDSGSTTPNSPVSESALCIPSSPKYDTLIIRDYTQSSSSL

O=C(Nc1cc(-c2ccccc2)nn1-c1ccccc1Cl)c1ccc([N+](=O)[O-])cc1 showed a Ki [1] of 110 nM and an EC50 [2] of 40 nM.

For O=C(Nc1cc(-c2ccccc2)nn1-c1ccccc1)c1ccc(C(F)(F)F)cc1, the Ki [1] was 990 nM and the EC50 [2] was 38 nM.

Molecule N#Cc1ccc(C(=O)Nc2cc(-c3ccccc3)nn2-c2ccccc2)cc1 has a Ki [1] of 1560 nM and an EC50 [2] of 75 nM.

O=C(Nc1cc(-c2ccccc2)nn1-c1ccccc1Br)c1cccc([N+](=O)[O-])c1 was tested, and the Ki [1] was 230 nM and the EC50 [2] was 68 nM.

N#Cc1ccc(C(=O)/N=c2\cc(-c3ccccc3)n(C(=O)c3ccc(C#N)cc3)n2-c2ccccc2)cc1 gave a Ki [1] of 5230 nM and an EC50 [2] of 43 nM.

O=C(Nc1cc(-c2ccccc2)nn1-c1ccccc1F)c1ccccc1 gave a Ki [1] of 2700 nM and an EC50 [2] of 104 nM.

Work on COc1ccc(C(=O)Nc2cc(-c3ccccc3)nn2-c2ccccc2)cc1OC yielded a Ki [1] of over 10000 nM and an EC50 [2] of 3530 nM.

O=C(Nc1c(-c2ccccc2)cnn1-c1ccccc1)c1ccccc1 was tested, and the Ki [1] was 1170 nM and the Activity ([3]; filed as antagonist) was “Antagonist”.

For O=C(CC1CCCC1)Nc1cc(-c2ccccc2)nn1-c1ccccc1, the Ki [1] was over 10000 nM and the EC50 [2] was 350 nM.

In the case of N#Cc1cccc(C(=O)Nc2cc(-c3ccccc3)nn2-c2ccccc2Br)c1, the Ki [1] is reported as 230 nM and the EC50 [2] is reported as 50 nM.

Work on Cc1ccc(C(=O)Nc2cc(-c3ccccc3)nn2-c2ccccc2)cc1C yielded a Ki [1] of 430 nM and an EC50 [2] of 20 nM.

With O=C(Nc1cn(-c2ccccc2)nc1-c1ccccc1)c1ccccc1 the Ki [1] was over 10000 nM and the EC50 [2] was over 10000 nM.

O=C(Nc1cc(-c2ccccc2)nn1-c1ccccc1)c1cccc([N+](=O)[O-])c1 showed a Ki [1] of 2220 nM and an EC50 [2] of 39 nM.

c1ccc(-c2cn(-c3cc(-c4ccccc4)nn3-c3ccccc3)nn2)cc1 showed a Ki [1] of 5880 nM and an EC50 [2] of 2600 nM.

O=C(Nc1cc(-c2ccccc2)nn1-c1ccccc1)C1CCCCC1 gave a Ki [1] of 10100 nM and an EC50 [2] of over 10000 nM.

Molecule O=C(/C=C/c1ccc([N+](=O)[O-])cc1)Nc1cc(-c2ccccc2)nn1-c1ccccc1 has a Ki [1] of 1810 nM and an EC50 [2] of 560 nM.

With COc1cccc(-c2cc(NC(=O)c3ccccc3)n(-c3ccccc3)n2)c1 the Ki [1] was 3200 nM and the EC50 [2] was 600 nM.

With N#Cc1cccc(C(=O)Nc2c(-c3ccccc3)cnn2-c2ccccc2)c1 the Ki [1] was 1200 nM and the Activity ([3]; filed as antagonist) was “Antagonist”.

Molecule O=C(c1ccc(F)cc1)N1CCC[C@H](c2nc(-c3ccc(F)cc3)no2)C1 has an EC50 [2] of 170 nM.

Work on Cc1ccc(C(=O)Nc2cc(-c3ccccc3)nn2-c2ccccc2)cc1 yielded a Ki [1] of 780 nM and an EC50 [2] of 64 nM.

O=C(Nc1cc(-c2ccccc2)nn1-c1ccccc1Br)c1ccc([N+](=O)[O-])cc1 gave a Ki [1] of 120 nM and an EC50 [2] of 61 nM.

In the case of O=C(Nc1cc(-c2ccccc2)nn1-c1ccccc1Cl)c1ccccc1, the Ki [1] is reported as 500 nM and the EC50 [2] is reported as 62 nM.

In the case of COc1cccc(-n2nc(-c3ccccc3)cc2NC(=O)c2ccccc2)c1, the Ki [1] is reported as 2100 nM and the EC50 [2] is reported as 570 nM.

In the case of O=C(Nc1cc(-c2ccccc2)nn1-c1ccccc1)c1ccccc1[N+](=O)[O-], the Ki [1] is reported as over 10000 nM and the EC50 [2] is reported as over 10000 nM.

O=C(Nc1cc(-c2ccccc2)nn1-c1ccccc1)c1ccc(Cl)c(Cl)c1 was tested, and the Ki [1] was 160 nM and the EC50 [2] was 13 nM.

With N#Cc1cccc(C(=O)Nc2c(-c3ccccc3)nc3ccccn23)c1 the Ki [1] was 1990 nM and the Activity ([3]; filed as antagonist) was “Antagonist”.

For N#Cc1cccc(C(=O)Nc2cn(-c3ccccc3)nc2-c2ccccc2)c1, the Ki [1] was over 10000 nM and the EC50 [2] was over 10000 nM.

Work on O=C(Nc1cc(-c2ccccc2)nn1-c1ccccc1)c1ccc(OC(F)(F)F)cc1 yielded a Ki [1] of 265 nM and an EC50 [2] of 18 nM.

COc1cc(OC)cc(C(=O)Nc2cc(-c3ccccc3)nn2-c2ccccc2)c1 was tested, and the Ki [1] was over 10000 nM and the EC50 [2] was 2040 nM.

In the case of O=C(Nc1cn(-c2ccccc2)nc1-c1ccccc1)c1ccc([N+](=O)[O-])cc1, the Ki [1] is reported as over 10000 nM and the EC50 [2] is reported as over 10000 nM.

N#Cc1ccc(C(=O)N(C(=O)c2ccc(C#N)cc2)c2cc(-c3ccccc3)nn2-c2ccccc2)cc1 showed a Ki [1] of 3050 nM and an EC50 [2] of 340 nM.

N#Cc1cccc(-n2nc(-c3ccccc3)cc2NC(=O)c2ccccc2)c1 showed a Ki [1] of over 10000 nM and an EC50 [2] of 117 nM.

O=C(Nc1cc(-c2ccccc2)nn1-c1ccccc1)c1ccccc1 showed a Ki [1] of 4180 nM and an EC50 [2] of 203 nM.

In the case of O=C(O)c1ccc(C(=O)Nc2cc(-c3ccccc3)nn2-c2ccccc2)cc1, the Ki [1] is reported as over 10000 nM and the Activity [3] is reported as “inactive”.

O=C(Nc1cc(-c2ccccc2)nn1-c1ccccc1Br)c1ccccc1 was tested, and the Ki [1] was 2600 nM and the EC50 [2] was 200 nM.

With O=C(Nc1cc(-c2ccccc2)nn1-c1ccccc1)c1cc([N+](=O)[O-])cc([N+](=O)[O-])c1 the EC50 [2] was 65 nM.

Work on O=C(Nc1cc(-c2ccccc2)nn1-c1ccccc1)c1ccc([N+](=O)[O-])cc1 yielded a Ki [1] of 250 nM and an EC50 [2] of 10.7 nM.

Molecule O=C(Nc1cc(-c2ccccc2)nn1-c1ccccc1)c1ccncc1 has a Ki [1] of over 10000 nM and an EC50 [2] of 2500 nM.

Cc1ccc(C(=O)Nc2cc(-c3ccccc3)nn2-c2ccccc2)cn1 showed a Ki [1] of 3480 nM and an EC50 [2] of 280 nM.

O=C(Nc1cc(-c2ccccc2)nn1-c1ccccc1)C1CCCC1 was tested, and the Ki [1] was 11600 nM and the EC50 [2] was 3410 nM.

With O=C(Nc1cc(-c2ccccc2Cl)nn1-c1ccccc1)c1ccccc1 the Ki [1] was over 10000 nM and the EC50 [2] was 2290 nM.

O=C(Nc1cc(-c2ccccc2)nn1-c1ccccn1)c1ccccc1 was tested, and the Ki [1] was over 10000 nM and the Activity [3] was “inactive”.

In the case of COc1cccc(C(=O)Nc2cc(-c3ccccc3)nn2-c2ccccc2)c1, the Ki [1] is reported as 1290 nM and the EC50 [2] is reported as 102 nM.

With COc1ccc(C(=O)Nc2cc(-c3ccccc3)nn2-c2ccccc2)cc1 the Ki [1] was 420 nM and the EC50 [2] was 54 nM.

Work on O=C(Nc1cc(-c2ccccc2)nn1-c1cccc(Br)c1)c1ccccc1 yielded a Ki [1] of over 10000 nM and an EC50 [2] of 400 nM.

For O=C(Nc1cc(-c2ccccc2)nn1-c1ccccc1F)c1ccc([N+](=O)[O-])cc1, the Ki [1] was 160 nM and the EC50 [2] was 9.6 nM.

With O=C(Nc1c(-c2ccccc2)nc2ccccn12)c1ccccc1 the Ki [1] was 3920 nM and the Activity ([3]; filed as antagonist) was “Antagonist”.

With O=C(Nc1cc(-c2ccccc2)nn1-c1ccccc1)C1=CCCCC1 the Ki [1] was 4470 nM and the EC50 [2] was 3300 nM.

O=C(Nc1c(-c2ccccc2)cnn1-c1ccccc1)c1ccc([N+](=O)[O-])cc1 was tested, and the Ki [1] was over 10000 nM and the EC50 [2] was over 10000 nM.

With NC(=O)c1ccc(C(=O)Nc2cc(-c3ccccc3)nn2-c2ccccc2)cc1 the Ki [1] was over 10000 nM and the Activity [3] was “inactive”.

Work on O=C(Nc1cc(-c2ccccc2)nn1-c1ccccc1)c1cccc(C(F)(F)F)c1 yielded a Ki [1] of 1650 nM and an EC50 [2] of 228 nM.
